Results: ChEMBL document CHEMBL3853327 (J Med Chem, 2016)

How the values were obtained:
[1] = test system: Human immunodeficiency virus 1; assay: Antiviral activity against HIV1 3B harboring reverse transcriptase F227L/V106A double mutant infected in human MT4 cells assessed as protection against virus induced cytotoxicity after 5 days by MTT assay; assay type: functional, cell-based; conditions: Human immunodeficiency virus 1, 3B, MT4, 120 h
Outline: (§1)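 MTT cytopathicity assay in MT-4 cells (6 × 10^5 cells/mL). Compounds serially diluted 5-fold in triplicate wells, run in parallel on infected and mock-infected cells. Virus added at 100−300 CCID50 per well. Viability read spectrophotometrically at 540 and 690 nm after 5 days, using the median OD of three wells. EC50 is the concentration giving 50% protection from viral cytopathogenicity.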

[2] = test system: Human immunodeficiency virus 1; assay: Antiviral activity against HIV1 3B harboring reverse transcriptase E138K mutant infected in human MT4 cells assessed as protection against virus induced cytotoxicity after 5 days by MTT assay; assay type: functional, cell-based; conditions: Human immunodeficiency virus 1, 3B, MT4, 120 h; outline: as §1
[3] = Selectivity index, ratio of CC50 for human mock-infected MT4 cells to EC50 for HIV1 3B harboring reverse transcriptase Y188L mutant infected in human MT4 cells; assay type: toxicity, cell-based; conditions: MT4 cells (mock-infected for CC50, HIV-1 infected for EC50)
Outline: (§2)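 Selectivity index is CC50/EC50. CC50 is the concentration that reduces OD540 of mock-infected MT-4 cells by 50% in the 5-day MTT assay. EC50 is the 50% protection from virus-induced cytopathicity, measured in parallel on infected wells.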

[4] = Selectivity index, ratio of CC50 for human mock-infected MT4 cells to EC50 for HIV1 3B harboring reverse transcriptase E138K mutant infected in human MT4 cells; assay type: toxicity, cell-based; conditions: MT4 cells (mock-infected for CC50, HIV-1 infected for EC50); outline: as §2
[5] = Selectivity index, ratio of CC50 for human mock-infected MT4 cells to EC50 for HIV1 3B harboring reverse transcriptase L100I mutant infected in human MT4 cells; assay type: toxicity, cell-based; conditions: MT4 cells (mock-infected for CC50, HIV-1 infected for EC50); outline: as §2
[6] = test system: Human immunodeficiency virus 1; assay: Antiviral activity against HIV1 3B harboring reverse transcriptase Y188L mutant infected in human MT4 cells assessed as protection against virus induced cytotoxicity after 5 days by MTT assay; assay type: functional, cell-based; conditions: Human immunodeficiency virus 1, 3B, MT4, 120 h; outline: as §1
[7] = Selectivity index, ratio of CC50 for human mock-infected MT4 cells to EC50 for wild type HIV1 3B harboring reverse transcriptase infected in human MT4 cells; assay type: toxicity, cell-based; conditions: MT4 cells (mock-infected for CC50, HIV-1 infected for EC50); outline: as §2
[8] = Cytotoxicity against human mock-infected MT4 cells assessed as reduction in cell viability after 5 days by MTT assay; assay type: toxicity, cell-based
Outline: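 Mock-infected MT-4 cells (6 × 10^5 cells/mL at seeding) with serial 5-fold compound dilutions in triplicate wells. Viability read by MTT after 5 days, absorbance at 540 and 690 nm, median OD of three wells. CC50 is the concentration reducing OD540 of mock-infected cells by 50%.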

[9] = Selectivity index, ratio of CC50 for human mock-infected MT4 cells to EC50 for HIV1 RES056 harboring reverse transcriptase K103N/Y181C double mutant infected in human MT4 cells; assay type: toxicity, cell-based; conditions: MT4 cells (mock-infected for CC50, HIV-1 infected for EC50); outline: as §2
[10] = Antiviral activity against HIV2 ROD harboring reverse transcriptase infected in human MT4 cells assessed as protection against virus induced cytotoxicity after 5 days by MTT assay; assay type: functional, cell-based, Human immunodeficiency virus type 2 (ISOLATE ROD); conditions: Human immunodeficiency virus 2, MT4, 120 h; outline: as §1
[11] = test system: Human immunodeficiency virus 1; assay: Antiviral activity against HIV1 3B harboring reverse transcriptase L100I mutant infected in human MT4 cells assessed as protection against virus induced cytotoxicity after 5 days by MTT assay; assay type: functional, cell-based; conditions: Human immunodeficiency virus 1, 3B, MT4, 120 h; outline: as §1
[12] = test system: Human immunodeficiency virus 1; assay: Potency index, ratio of ETV EC50 to compound EC50 for HIV1 3B harboring reverse transcriptase E138K mutant infected in human MT4 cells; assay type: functional
[13] = test system: Human immunodeficiency virus 1; assay: Antiviral activity against HIV1 3B harboring reverse transcriptase K103N mutant infected in human MT4 cells assessed as protection against virus induced cytotoxicity after 5 days by MTT assay; assay type: functional, cell-based; conditions: Human immunodeficiency virus 1, 3B, MT4, 120 h; outline: as §1
[14] = Selectivity index, ratio of CC50 for human mock-infected MT4 cells to EC50 for HIV1 3B harboring reverse transcriptase Y181C mutant infected in human MT4 cells; assay type: toxicity, cell-based; conditions: MT4 cells (mock-infected for CC50, HIV-1 infected for EC50); outline: as §2
[15] = Selectivity index, ratio of CC50 for human mock-infected MT4 cells to EC50 for HIV1 3B harboring reverse transcriptase K103N mutant infected in human MT4 cells; assay type: toxicity, cell-based; conditions: MT4 cells (mock-infected for CC50, HIV-1 infected for EC50); outline: as §2
[16] = Selectivity index, ratio of CC50 for human mock-infected MT4 cells to EC50 for HIV1 3B harboring reverse transcriptase F227L/V106A double mutant infected in human MT4 cells; assay type: toxicity, cell-based; conditions: MT4 cells (mock-infected for CC50, HIV-1 infected for EC50); outline: as §2
[17] = test system: Human immunodeficiency virus 1; assay: Potency index, ratio of ETV EC50 to compound EC50 for HIV1 3B harboring reverse transcriptase YI88L mutant infected in human MT4 cells; assay type: functional
[18] = test system: Human immunodeficiency virus 1; assay: Antiviral activity against HIV1 3B harboring reverse transcriptase Y181C mutant infected in human MT4 cells assessed as protection against virus induced cytotoxicity after 5 days by MTT assay; assay type: functional, cell-based; conditions: Human immunodeficiency virus 1, 3B, MT4, 120 h
Outline: (§3)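 MTT cytopathicity assay in MT-4 cells (6 × 10^5 cells/mL). Compounds serially diluted 5-fold in triplicate wells, run in parallel on infected and mock-infected cells. Virus added at 100−300 CCID50 per well. Viability read spectrophotometrically at 540 and 690 nm after 5 days, using the median OD of three wells.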

[19] = test system: Human immunodeficiency virus 1; assay: Potency index, ratio of ETV EC50 to compound EC50 for HIV1 3B harboring reverse transcriptase Y181C mutant infected in human MT4 cells; assay type: functional
[20] = test system: Human immunodeficiency virus 1; assay: Antiviral activity against wild type HIV1 3B harboring reverse transcriptase infected in human MT4 cells assessed as protection against virus induced cytotoxicity after 5 days by MTT assay; assay type: functional, cell-based; conditions: Human immunodeficiency virus 1, 3B, MT4, 120 h; outline: as §3
[21] = Inhibition of recombinant wild type HIV1 reverse transcriptase using DIG-dUTP/biotin-dUTP/dTTP assessed as suppression of biotin-dUTP incorporation after 1 hr by ELISA; design: species or system Human immunodeficiency virus 1
Outline: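 Recombinant WT HIV-1 RT in a Roche colorimetric kit: template plus DIG-dUTP, biotin-dUTP and dTTP, ±inhibitor, 1 h at 37 °C. Product captured on streptavidin plate 1 h at 37 °C, anti-DIG-POD 1 h at 37 °C, ABTS developed at 25 °C, read at OD405. IC50 is the concentration inhibiting biotin-dUTP incorporation by 50%.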

[22] = test system: Human immunodeficiency virus 1; assay: Fold resistance, ratio of IC50 for recombinant HIV1 reverse transcriptase K103N/Y181C double mutant to IC50 for wild type HIV1 reverse transcriptase
Outline: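 Ratio of mutant to WT IC50. Recombinant WT and K103N/Y181C RT were assayed with a kit: template plus DIG-dUTP, biotin-dUTP and dTTP, with or without inhibitor, 1 h at 37 °C. Product was captured on streptavidin, detected with anti-DIG-POD and ABTS, and read at 405 nm. IC50 is the concentration inhibiting biotin-dUTP incorporation by 50%.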

[23] = molecular target: Human immunodeficiency virus type 1 reverse transcriptase (Human immunodeficiency virus 1, UniProt Q72547, K103N/Y181C); assay: Inhibition of recombinant HIV1 reverse transcriptase K103N/Y181C double mutant using DIG-dUTP/biotin-dUTP/dTTP assessed as suppression of biotin-dUTP incorporation after 1 hr by ELISA

Compound	EC50 [1] [nM]	EC50 [2] [nM]	selectivity ratio [3]	selectivity ratio [4]	selectivity ratio [5]	EC50 [6] [nM]	selectivity ratio [7]	CC50 at 120 h [8] [nM]	selectivity ratio [9]	EC50 [10] [nM]	EC50 [11] [nM]	Ratio EC50 [12]	EC50 [13] [nM]	selectivity ratio [14]	selectivity ratio [15]	selectivity ratio [16]	Ratio EC50 [17]	EC50 [18] [nM]	Ratio EC50 [19]	EC50 [20] [nM]	further results
Cc1cc(C#N)cc(C)c1Oc1nc(NC2CCN(Cc3ccc(C(N)=O)cc3)CC2)nc2ccsc12	10.7	4.5	11100	21300	8760	8.6	66900	95400	1110	> 95400	10.8	2	1.8	18100	53800	8860	2	5.3	2	1.4	–
CNS(=O)(=O)c1ccc(CN2CCC(Nc3nc(Oc4c(C)cc(C#N)cc4C)c4sccc4n3)CC2)cc1	4.1	6.6	647	665	972	6.8	2790	4420	136	> 4420	4.5	2	1.5	911	2880	1090	2	4.8	2	1.5	–
Cc1cc(C#N)cc(C)c1Oc1nc(NC2CCN(Cc3ccc(NS(C)(=O)=O)cc3)CC2)nc2ccsc12	32.2	6.9	8870	9900	5020	8.2	44200	68300	261	> 68300	13.6	2	1.9	9890	35700	2120	2	6.9	2	1.5	–
Cc1cc(C)c(Oc2nc(NC3CCN(Cc4ccncc4)CC3)nc3ccsc23)c(C)c1	133	20.9	152	270	101	37.1	747	5650	27	> 5650	56.1	–	7.3	230	777	42	–	24.6	–	7.6	IC50 [21]: 210 nM; Ratio IC50 [22]: 6; IC50 [23]: 1260 nM
Cc1cc(C)c(Oc2nc(NC3CCN(Cc4ccc(F)cc4F)CC3)nc3ccsc23)c(C)c1	6610	174	18	80	11	787	380	14000	< 1	> 14000	1240	–	163	21	86	2	–	660	–	36.8	IC50 [21]: 1600 nM; Ratio IC50 [22]: 30; IC50 [23]: 46400 nM
